Here are results for three compounds from ChEMBL document CHEMBL4011638, “Semisynthetic Flavone-Derived Antimicrobials with Therapeutic Potential against Methicillin-Resistant Staphylococcus aureus (MRSA)” (J Med Chem, 2017).

Experiment [1] relates to Staphylococcus aureus. The experiment in a line: Antibacterial activity against Staphylococcus aureus ATCC 29213 infected in C57BL6 mouse keratitis model assessed as log reduction in bacterial burden at 0.5 % administered 4 times daily at 2 hrs interval for 1 day. It is filed as functional. A digest of the protocol:
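C57BL6 mice, 6–8 weeks, 20–30 g, four per group, anesthetized with ketamine/xylazine. Right cornea scratched (three 1 mm cuts), 10 μL of 6×10^8 CFU/mL S. aureus ATCC 29213 in PBS applied topically. From day 1, 0.5% drug in PBS (12 mM, pH 7.2) given 4 times at 2 h intervals. Corneas homogenized in 0.9% NaCl/0.25% BSA, diluted, plated in duplicate on TSA, 48 h at 35 °C.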

Experiment [2] has as its system Staphylococcus aureus. Put plainly: Ratio of MIC for Staphylococcus aureus ATCC 29213 after […] passages to MIC for Staphylococcus aureus ATCC 29213. It is filed as functional. The gist of the method:
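Serial passage. Initial MIC was determined against S. aureus ATCC29213 by broth microdilution. Bacteria from duplicate tubes at 0.5× MIC were diluted to ~5 × 10^5 CFU/mL for the next MIC round. Each round was incubated at 35 °C for 24 h and the fold increase in MIC recorded. Gatifloxacin and norfloxacin served as comparators. Repeated for 17 passages, biological replicates.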

The source made the active and inactive calls. No cut-off for these calls is given here.

`C[C@H]1COc2c(N3CCN(C)CC3)c(F)cc3c(=O)c(C(=O)O)cn1c23`: the outcome in experiment [1] was Active.

Take `CCn1cc(C(=O)O)c(=O)c2cc(F)c(N3CCNCC3)cc21` [NORFLOXACIN]: the Ratio in experiment [2] turned out to be 128.

`COc1c(N2CCNC(C)C2)c(F)cc2c(=O)c(C(=O)O)cn(C3CC3)c12` (stereo not drawn) [GATIFLOXACIN]: the Ratio in experiment [2] amounted to 64.
